Laboratory results: ChEMBL document CHEMBL5131404, “Lipophilic quinolone derivatives: Synthesis and in vitro antibacterial evaluation” (2022)
In brackets after ≈: the same amount, converted by molar mass.

Key:
Type in all cases: functional
[1] = system: Neisseria gonorrhoeae; experiment: Antibacterial activity against Neisseria gonorrhoeae WHO O
Outline: (§1)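 Agar dilution MIC. Strains were cultured on GC agar with 2% v/v Vitox and 1% haemoglobin. Suspensions of 10^5 CFU/mL were spotted in duplicate onto the same supplemented GC agar containing various compound concentrations, then incubated 24-48 h at 37°C in 5% CO2. The MIC is the lowest concentration inhibiting growth, from at least three independent experiments.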

[2] = system: Neisseria gonorrhoeae; experiment: Antibacterial activity against Neisseria gonorrhoeae ATCC 19424; outline: as §1
[3] = system: Neisseria gonorrhoeae; experiment: Antibacterial activity against Neisseria gonorrhoeae WHO E; outline: as §1
[4] = system: Pseudomonas aeruginosa; experiment: Antibacterial activity against Pseudomonas aeruginosa 143
Outline: (§2)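 Broth microdilution MIC following CLSI guidelines. Strains were grown on Mueller-Hinton agar beforehand. The MIC is the lowest compound concentration that inhibits bacterial growth, determined at least three times in independent experiments.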

[5] = system: Staphylococcus aureus; experiment: Antibacterial activity against Staphylococcus aureus ATCC 29213; outline: as §2
[6] = system: Neisseria gonorrhoeae; experiment: Antibacterial activity against Neisseria gonorrhoeae WHO C; outline: as §1
[7] = system: Staphylococcus aureus; experiment: Antibacterial activity against methicillin-resistant Staphylococcus aureus 196
Outline: (§3)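 Strains grown on Mueller-Hinton agar. MIC by broth microdilution following CLSI guidelines, taken as the lowest concentration inhibiting bacterial growth. Determined at least three times in independent experiments.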

[8] = system: Neisseria gonorrhoeae; experiment: Antibacterial activity against Neisseria gonorrhoeae WHO B; outline: as §1
[9] = system: Neisseria gonorrhoeae; experiment: Antibacterial activity against Neisseria gonorrhoeae WHO Q; outline: as §1
[10] = system: Neisseria gonorrhoeae; experiment: Antibacterial activity against Neisseria gonorrhoeae Barla194; outline: as §1
[11] = system: Neisseria gonorrhoeae; experiment: Antibacterial activity against Neisseria gonorrhoeae WHO A; outline: as §1
[12] = system: Staphylococcus aureus; experiment: Antibacterial activity against methicillin-resistant Staphylococcus aureus 197; outline: as §3
[13] = system: Acinetobacter baumannii; experiment: Antibacterial activity against Acinetobacter baumannii 140; outline: as §2
[14] = system: Acinetobacter baumannii; experiment: Antibacterial activity against Acinetobacter baumannii ATCC 19606; outline: as §2
[15] = system: Neisseria gonorrhoeae; experiment: Antibacterial activity against Neisseria gonorrhoeae WHO M
Outline: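 Agar dilution on GC agar base with 2% v/v Vitox and 1% haemoglobin containing graded compound concentrations. Suspensions at 10^5 CFU/mL spotted in duplicate. Incubation 24-48h, 37°C, 5% CO2. MIC taken as the lowest concentration inhibiting growth, determined at least three times in independent experiments.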

[16] = system: Neisseria gonorrhoeae; experiment: Antibacterial activity against Neisseria gonorrhoeae WHO G; outline: as §1
[17] = system: Escherichia coli; experiment: Antibacterial activity against Escherichia coli 203; outline: as §2
[18] = system: Pseudomonas aeruginosa; experiment: Antibacterial activity against Pseudomonas aeruginosa 142; outline: as §2
[19] = system: Acinetobacter baumannii; experiment: Antibacterial activity against Acinetobacter baumannii 139; outline: as §2
[20] = system: Neisseria gonorrhoeae; experiment: Antibacterial activity against Neisseria gonorrhoeae WHO K; outline: as §1
[21] = system: Neisseria gonorrhoeae; experiment: Antibacterial activity against Neisseria gonorrhoeae WHO Z; outline: as §1
[22] = system: Escherichia coli; experiment: Antibacterial activity against Escherichia coli ATCC 35218; outline: as §2
[23] = system: Pseudomonas aeruginosa; experiment: Antibacterial activity against Pseudomonas aeruginosa ATCC 27853; outline: as §2
[24] = system: Streptococcus pneumoniae; experiment: Antibacterial activity against Streptococcus pneumoniae ATCC 49169; outline: as §2
[25] = system: Escherichia coli; experiment: Antibacterial activity against Escherichia coli 202; outline: as §2

MIC [22] [µg/mL]	MIC [24] [µg/mL]	Structure (SMILES)	MIC [2] [µg/mL]	MIC [4] [µg/mL]	MIC [5] [µg/mL]	MIC [7] [µg/mL]	MIC [12] [µg/mL]	MIC [13] [µg/mL]	MIC [14] [µg/mL]	MIC [17] [µg/mL]	MIC [18] [µg/mL]	MIC [19] [µg/mL]	MIC [23] [µg/mL]	MIC [25] [µg/mL]	also measured
		O=C(O)c1cn(C2CC2)c2cc(N3CCNCC3)c(F)cc2c1=O [CIPROFLOXACIN]	0.004 (≈ 0.0121 µM)	> 32	0.25 (≈ 0.754 µM)	> 32	> 32	> 32	0.5 (≈ 1.51 µM)	> 32	> 32	> 32			MIC [1]: 0.004 µg/mL (≈ 0.0121 µM); MIC [3]: 0.002 µg/mL (≈ 0.00604 µM); MIC [6]: 0.004 µg/mL (≈ 0.0121 µM); MIC [8]: 0.008 µg/mL (≈ 0.0241 µM); MIC [9]: 0.008 µg/mL (≈ 0.0241 µM); MIC [10]: 32 µg/mL (≈ 96.6 µM); MIC [11]: 0.002 µg/mL (≈ 0.00604 µM); MIC [15]: 2 µg/mL (≈ 6.04 µM); MIC [16]: 0.125 µg/mL (≈ 0.377 µM); MIC [20]: ≥ 32 µg/mL; MIC [21]: > 32 µg/mL
≥ 64	0.5 (≈ 1.03 µM)	CCCCCCCC(=O)N1CCN(c2c(F)cc3c(=O)c(C(=O)O)cn(C4CC4)c3c2OC)CC1	1 (≈ 2.05 µM)		1 (≈ 2.05 µM)										
≥ 64	2 (≈ 4.22 µM)	CCCCC(CC)CN1CCN(c2c(F)cc3c(=O)c(C(=O)O)cn(C4CC4)c3c2OC)CC1 (stereo unspecified)	> 32		32 (≈ 67.6 µM)										
0.5 (≈ 1.05 µM)	1 (≈ 2.09 µM)	CCOCCOCCN1CCN(c2c(F)cc3c(=O)c(C(=O)O)cn(C4CC4)c3c2OC)CC1	2 (≈ 4.19 µM)		0.5 (≈ 1.05 µM)										

Structure (SMILES)	MIC [22] [µg/mL]	MIC [24] [µg/mL]	MIC [2] [µg/mL]	MIC [4] [µg/mL]	MIC [5] [µg/mL]	MIC [7] [µg/mL]	MIC [12] [µg/mL]	MIC [13] [µg/mL]	MIC [14] [µg/mL]	MIC [17] [µg/mL]	MIC [18] [µg/mL]	MIC [19] [µg/mL]	MIC [23] [µg/mL]	MIC [25] [µg/mL]	also measured
CCCCCCCCCCCCN1CCN(c2c(F)cc3c(=O)c(C(=O)O)cn(C4CC4)c3c2OC)CC1	64 (≈ 121 µM)	4 (≈ 7.55 µM)	0.12 (≈ 0.227 µM)	> 64	32 (≈ 60.4 µM)	≥ 64	≥ 64	64 (≈ 121 µM)	64 (≈ 121 µM)	> 64	> 64	≥ 64	> 64	32 (≈ 60.4 µM)	
CCCCCCCN1CCN(c2c(F)cc3c(=O)c(C(=O)O)cn(C4CC4)c3c2OC)CC1	1 (≈ 2.18 µM)	4 (≈ 8.7 µM)	0.25 (≈ 0.544 µM)	> 64	1 (≈ 2.18 µM)	2 (≈ 4.35 µM)	8 (≈ 17.4 µM)	64 (≈ 139 µM)	8 (≈ 17.4 µM)	> 64	> 64	4 (≈ 8.7 µM)	64 (≈ 139 µM)	2 (≈ 4.35 µM)	
